Measured values as given in ChEMBL document CHEMBL5325428 (Eur J Med Chem, 2023).

Key:
Neutrophil elastase = molecular target: T1, Neutrophil elastase (Homo sapiens, UniProt P08246); test: Inhibition of human neutrophil elastase; assay type: toxicity
T1 sequence (P08246 whole entry): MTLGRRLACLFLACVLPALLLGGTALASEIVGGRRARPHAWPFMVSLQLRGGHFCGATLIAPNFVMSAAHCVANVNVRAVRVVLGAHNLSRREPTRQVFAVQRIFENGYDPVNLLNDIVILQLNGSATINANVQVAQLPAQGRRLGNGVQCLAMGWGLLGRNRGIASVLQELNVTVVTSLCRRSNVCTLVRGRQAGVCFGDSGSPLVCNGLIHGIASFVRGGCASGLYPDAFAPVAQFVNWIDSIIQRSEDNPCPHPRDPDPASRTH
Method in brief: (§1)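 Commercial purified human proteases were assayed following the manufacturers' procedures. IC50 values are mean ± SD.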

Prothrombin = Prothrombin (Homo sapiens, UniProt P00734); test: Inhibition of human thrombin; assay type: toxicity; method in brief: as §1
[1] = Cytotoxicity against human HEK293T cells assessed as reduction in cell viability incubated for 72 hrs by CytoTox 96 nonradioactive assay; assay type: toxicity, cell-based, HEK-293T
Cathepsin D = Cathepsin D (Homo sapiens, UniProt P07339); test: Inhibition of human Cathepsin D; assay type: toxicity; method in brief: as §1
Chain of Cathepsin D (P07339 65-162 limits assumed): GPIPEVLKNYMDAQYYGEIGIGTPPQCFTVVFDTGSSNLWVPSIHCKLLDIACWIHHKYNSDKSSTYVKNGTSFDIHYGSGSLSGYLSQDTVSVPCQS
Chain of Cathepsin D (P07339 169-412 limits assumed): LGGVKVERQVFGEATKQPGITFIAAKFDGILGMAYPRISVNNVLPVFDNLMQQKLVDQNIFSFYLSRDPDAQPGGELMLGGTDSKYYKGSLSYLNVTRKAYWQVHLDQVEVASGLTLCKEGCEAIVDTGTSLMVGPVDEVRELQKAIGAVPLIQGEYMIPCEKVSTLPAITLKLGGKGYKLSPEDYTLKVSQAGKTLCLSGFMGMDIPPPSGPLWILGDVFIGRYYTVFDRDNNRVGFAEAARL

[2] = system: Feline infectious peritonitis virus; test: Antiviral activity against FIPV 1146 infected in CRFK cells assessed as inhibition of viral replication incubated for upto 168 hrs by TCID50 method; assay type: functional, organism-based; details: Alphacoronavirus 1, 1146, CRFK
Method in brief: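 Crandell-Rees feline kidney cells infected with FIPV-1146; test compounds added to the medium at various concentrations. EC50 was fitted from the dose-dependent inhibition curve with a variable slope. Values are mean ± SD.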

Cathepsin G = molecular target: T2, Cathepsin G (Homo sapiens, UniProt P08311); test: Inhibition of human Cathepsin G; assay type: toxicity; method in brief: as §1
T2 sequence (P08311 whole entry): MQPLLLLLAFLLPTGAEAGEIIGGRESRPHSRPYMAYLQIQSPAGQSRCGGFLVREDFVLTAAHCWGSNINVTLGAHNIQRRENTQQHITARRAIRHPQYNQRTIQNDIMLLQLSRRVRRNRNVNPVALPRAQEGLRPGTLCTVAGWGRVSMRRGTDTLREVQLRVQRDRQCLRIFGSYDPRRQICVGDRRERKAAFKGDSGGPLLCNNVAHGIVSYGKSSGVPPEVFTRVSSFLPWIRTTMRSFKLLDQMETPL

Procathepsin L = Procathepsin L (Homo sapiens, UniProt P07711); test: Inhibition of human Cathepsin L; assay type: toxicity; method in brief: as §1
Chain of Procathepsin L (P07711 whole entry): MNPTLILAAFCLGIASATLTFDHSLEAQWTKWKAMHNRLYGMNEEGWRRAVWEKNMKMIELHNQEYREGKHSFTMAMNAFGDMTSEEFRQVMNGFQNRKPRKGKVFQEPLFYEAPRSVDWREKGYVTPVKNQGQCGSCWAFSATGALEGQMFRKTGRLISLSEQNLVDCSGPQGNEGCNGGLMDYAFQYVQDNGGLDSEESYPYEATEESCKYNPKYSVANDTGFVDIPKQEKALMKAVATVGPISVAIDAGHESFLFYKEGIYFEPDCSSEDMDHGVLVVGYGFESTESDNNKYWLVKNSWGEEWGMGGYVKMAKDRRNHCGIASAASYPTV

chymotrypsin = chymotrypsin (Homo sapiens, UniProt P17538+P40313+Q6GPI1+Q99895); test: Inhibition of human chymotrypsin; assay type: toxicity; method in brief: as §1
[3] = molecular target: Replicase polyprotein 1ab (Severe acute respiratory syndrome coronavirus 2, UniProt P0DTD1); test: Inhibition of N-terminal His6-tagged full length SARS-CoV-2 3CLpro using FAM-SAVLQ as substrate preincubated with enzyme for 1 hr followed by susbtrate addition and measured after 1 hr by FRET assay
Cathepsin B = Cathepsin B (Homo sapiens, UniProt P07858); test: Inhibition of human Cathepsin B; assay type: toxicity; method in brief: as §1
SARS-CoV-2 = test: Antiviral activity against SARS-CoV-2 Wuhan-HU-1 infected in HEK293T cells assessed as inhibition of viral replication incubated for 30 hrs by luciferase reporter gene assay; assay type: functional, organism-based; details: Severe acute respiratory syndrome coronavirus 2, Wuhan-HU-1, HEK-293T
Method in brief: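 This is a non-infectious Wuhan-Hu-1 replicon system, not infectious virus. Replicon RNA was electroporated into 293T cells, which were then incubated for 30 h with compound at 2, 0.5, 0.1 and 0.02 µM or with 0.1% DMSO. Read-out was luciferase activity. Values are mean ± SD.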

[4] = Safety index, ratio of CC50 for cytotoxicity against human HEK293T cells to EC50 for antiviral activity against SARS-CoV-2 Wuhan-HU-1 infected in HEK293T cells; assay type: toxicity, cell-based; details: read-out: Ratio CC50/EC50
Method in brief: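 In vitro safety index was calculated as the 293T CC50 divided by the SARS-CoV-2 replicon EC50.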

[5] = Inhibition of MERS-CoV 3CLpro using FAM-SAVLQ as substrate preincubated with enzyme for 1 hr followed by susbtrate addition and measured after 1 hr by FRET assay; design: species or system Middle East respiratory syndrome-related coronavirus

**Q.** With CC(C)C[C@H](NC(=O)OCC(C)(C)Oc1ccc(F)cc1)C(=O)N[C@H](C=O)C[C@@H]1CCNC1=O as the molecule, how does the IC50 (Neutrophil elastase) read?
**A.** The IC50 was over 50 µM.

**Q.** And the IC50 (Prothrombin)?
**A.** The IC50 was over 50 µM.

**Q.** What about the CC50 at 72 h [1] of the same molecule?
**A.** Its CC50 at 72 h is over 50 µM.

**Q.** And the IC50 (Cathepsin D)?
**A.** Its IC50 is over 50 µM.

**Q.** And the EC50 [2]?
**A.** The EC50 was 70 nM.

**Q.** What about the IC50 (Cathepsin G) of the same molecule?
**A.** Its IC50 is over 50 µM.

**Q.** What about the IC50 (Procathepsin L) of the same molecule?
**A.** Its IC50 is 30 nM.

**Q.** What about the IC50 (chymotrypsin) of the same molecule?
**A.** The IC50 was over 50 µM.

**Q.** And the IC50 [3]?
**A.** The IC50 was 220 nM.

**Q.** And the IC50 (Cathepsin B)?
**A.** The IC50 was 1900 nM.

**Q.** With [2H]C([2H])(OC(=O)N[C@@H](CC(C)C)C(=O)N[C@H](C=O)C[C@@H]1CCNC1=O)C(C)(C)Oc1ccc(Cl)cc1 as the molecule, how does the IC50 (Neutrophil elastase) read?
**A.** Its IC50 is over 50 µM.

**Q.** And the EC50 (SARS-CoV-2)?
**A.** The EC50 was 15 nM.

**Q.** What about the IC50 (Prothrombin) of the same molecule?
**A.** The IC50 was over 50 µM.

**Q.** And the CC50 at 72 h [1]?
**A.** Its CC50 at 72 h is over 50 µM.

**Q.** What about the IC50 (Cathepsin D) of the same molecule?
**A.** Its IC50 is over 50 µM.

**Q.** What about the EC50 [2] of the same molecule?
**A.** The EC50 was 100 nM.

**Q.** What about the selectivity ratio [4] of the same molecule?
**A.** Its selectivity ratio is 3330.

**Q.** What about the IC50 (Cathepsin G) of the same molecule?
**A.** The IC50 was over 50 µM.

**Q.** And the IC50 (Procathepsin L)?
**A.** The IC50 was 40 nM.

**Q.** What about the IC50 (chymotrypsin) of the same molecule?
**A.** The IC50 was over 50 µM.

**Q.** And the IC50 [3]?
**A.** The IC50 was 170 nM.

**Q.** What about the IC50 (Cathepsin B) of the same molecule?
**A.** The IC50 was 800 nM.

**Q.** Which IC50 (Neutrophil elastase) does the source give for CC(C)C[C@H](NC(=O)OCC(C)(C)Sc1cccc(Cl)c1)C(=O)N[C@H](C=O)C[C@@H]1CCNC1=O here?
**A.** The IC50 was over 50 µM.

**Q.** And the EC50 (SARS-CoV-2)?
**A.** The EC50 was 10 nM.

**Q.** And the IC50 (Prothrombin)?
**A.** Its IC50 is over 50 µM.

**Q.** What about the CC50 at 72 h [1] of the same molecule?
**A.** The CC50 at 72 h was over 50 µM.

**Q.** And the IC50 (Cathepsin D)?
**A.** The IC50 was over 50 µM.

**Q.** What about the EC50 [2] of the same molecule?
**A.** Its EC50 is 190 nM.

**Q.** And the selectivity ratio [4]?
**A.** The selectivity ratio was 3330.

**Q.** And the IC50 (Cathepsin G)?
**A.** Its IC50 is over 50 µM.

**Q.** What about the IC50 (Procathepsin L) of the same molecule?
**A.** Its IC50 is 30 nM.

**Q.** What about the IC50 (chymotrypsin) of the same molecule?
**A.** Its IC50 is over 50 µM.

**Q.** What about the IC50 [5] of the same molecule?
**A.** The IC50 was 110 nM.

**Q.** What about the IC50 [3] of the same molecule?
**A.** Its IC50 is 150 nM.

**Q.** What about the IC50 (Cathepsin B) of the same molecule?
**A.** The IC50 was 1400 nM.

**Q.** With CC(C)C[C@H](NC(=O)OCC(C)(C)Sc1ccccc1)C(=O)N[C@H](C#N)C[C@@H]1CCNC1=O as the molecule, how does the IC50 (Neutrophil elastase) read?
**A.** The IC50 was over 50 µM.

**Q.** And the EC50 (SARS-CoV-2)?
**A.** The EC50 was 60 nM.

**Q.** What about the IC50 (Prothrombin) of the same molecule?
**A.** The IC50 was over 50 µM.

**Q.** And the CC50 at 72 h [1]?
**A.** The CC50 at 72 h was over 50 µM.

**Q.** And the IC50 (Cathepsin D)?
**A.** Its IC50 is over 50 µM.

**Q.** What about the EC50 [2] of the same molecule?
**A.** The EC50 was 1320 nM.

**Q.** And the IC50 (Cathepsin G)?
**A.** The IC50 was over 50 µM.

**Q.** What about the IC50 (Procathepsin L) of the same molecule?
**A.** The IC50 was 30 nM.

**Q.** What about the IC50 (chymotrypsin) of the same molecule?
**A.** The IC50 was over 50 µM.

**Q.** And the IC50 [5]?
**A.** The IC50 was 410 nM.

**Q.** What about the IC50 [3] of the same molecule?
**A.** The IC50 was 490 nM.

**Q.** And the IC50 (Cathepsin B)?
**A.** Its IC50 is 2600 nM.

**Q.** Which IC50 (Neutrophil elastase) does the source give for CC(C)C[C@H](NC(=O)OCC(C)(C)Oc1cccc(Cl)c1)C(=O)N[C@H](C=O)C[C@@H]1CCNC1=O here?
**A.** Its IC50 is over 50 µM.

**Q.** And the EC50 (SARS-CoV-2)?
**A.** Its EC50 is 13 nM.

**Q.** And the IC50 (Prothrombin)?
**A.** Its IC50 is over 50 µM.

**Q.** And the CC50 at 72 h [1]?
**A.** Its CC50 at 72 h is over 50 µM.

**Q.** What about the IC50 (Cathepsin D) of the same molecule?
**A.** Its IC50 is over 50 µM.

**Q.** And the EC50 [2]?
**A.** Its EC50 is 60 nM.

**Q.** And the selectivity ratio [4]?
**A.** Its selectivity ratio is 3330.

**Q.** What about the IC50 (Cathepsin G) of the same molecule?
**A.** The IC50 was over 50 µM.

**Q.** And the IC50 (Procathepsin L)?
**A.** Its IC50 is 20 nM.

**Q.** What about the IC50 (chymotrypsin) of the same molecule?
**A.** Its IC50 is over 50 µM.

**Q.** And the IC50 [3]?
**A.** The IC50 was 190 nM.

**Q.** And the IC50 (Cathepsin B)?
**A.** The IC50 was 900 nM.

**Q.** What does the source list for CC(C)C[C@H](NC(=O)OCC(C)(C)Sc1ccccc1)C(=O)N[C@H](C=O)C[C@@H]1CCNC1=O?
**A.** IC50 (Neutrophil elastase): > 50 µM; EC50 (SARS-CoV-2): 12 nM; IC50 (Prothrombin): > 50 µM; CC50 at 72 h [1]: > 50 µM; IC50 (Cathepsin D): > 50 µM; EC50 [2]: 80 nM; selectivity ratio [4]: 3330; IC50 (Cathepsin G): > 50 µM; IC50 (Procathepsin L): 30 nM; IC50 (chymotrypsin): > 50 µM; IC50 [5]: 80 nM; IC50 [3]: 70 nM; IC50 (Cathepsin B): 1900 nM

**Q.** For [2H]C([2H])(OC(=O)N[C@@H](CC(C)C)C(=O)N[C@H](C=O)C[C@@H]1CCNC1=O)C(C)(C)Sc1ccccc1, which IC50 (Neutrophil elastase) is on record?
**A.** The IC50 was over 50 µM.

**Q.** What about the EC50 (SARS-CoV-2) of the same molecule?
**A.** Its EC50 is 11 nM.

**Q.** And the IC50 (Prothrombin)?
**A.** The IC50 was over 50 µM.

**Q.** And the CC50 at 72 h [1]?
**A.** Its CC50 at 72 h is over 50 µM.

**Q.** What about the IC50 (Cathepsin D) of the same molecule?
**A.** Its IC50 is over 50 µM.

**Q.** And the EC50 [2]?
**A.** The EC50 was 100 nM.

**Q.** What about the selectivity ratio [4] of the same molecule?
**A.** The selectivity ratio was 3330.

**Q.** And the IC50 (Cathepsin G)?
**A.** The IC50 was over 50 µM.

**Q.** And the IC50 (Procathepsin L)?
**A.** The IC50 was 30 nM.

**Q.** What about the IC50 (chymotrypsin) of the same molecule?
**A.** Its IC50 is over 50 µM.

**Q.** And the IC50 [5]?
**A.** The IC50 was 60 nM.

**Q.** And the IC50 [3]?
**A.** The IC50 was 200 nM.

**Q.** What about the IC50 (Cathepsin B) of the same molecule?
**A.** The IC50 was 2000 nM.

**Q.** What does the source list for CC(C)C[C@H](NC(=O)OCC(C)(C)Sc1ccccc1)C(=O)N[C@@H](C[C@@H]1CCNC1=O)C(=O)C(=O)NC1CC1?
**A.** IC50 (Neutrophil elastase): > 50 µM; EC50 (SARS-CoV-2): 50 nM; IC50 (Prothrombin): > 50 µM; CC50 at 72 h [1]: > 50 µM; IC50 (Cathepsin D): > 50 µM; EC50 [2]: 710 nM; IC50 (Cathepsin G): > 50 µM; IC50 (Procathepsin L): 40 nM; IC50 (chymotrypsin): > 50 µM; IC50 [3]: 210 nM; IC50 (Cathepsin B): 2000 nM
